Source: ChEMBL document CHEMBL1649111, “Restoration of susceptibility of intracellular methicillin-resistant Staphylococcus aureus to beta-lactams: comparison of strains, cells, and antibiotics” (Antimicrob Agents Chemother, 2008)
In brackets after ≈: the same amount, converted by molar mass.

What was measured:
[1] = system: Staphylococcus aureus; assay: Antimicrobial activity against hospital acquired methicillin-resistant and vancomycin-intermediate Staphylococcus aureus NRS18 obtained from wound, skin and soft tissue infection of patient infected in human THP-1 cells assessed as decrease in bacterial count from original inoculum at high compound concentration after 24 hrs at pH 5.5; format: functional
How it was run: (§1)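 Bacteria phagocytosed by unactivated human THP-1 macrophages, then incubated 24 h with extracellular antibiotic at about 0.01× to 100× the pH 5.5 broth MIC. CFU per mg cell protein counted against the original inoculum, n = 3. A Hill-equation fit (slope factor 1) gave Emin and Emax, extrapolated to infinitely low and high concentration, and EC50. Static concentration was graphically interpolated.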

[2] = system: Staphylococcus aureus; assay: Antimicrobial activity against beta-lactamase negative methicillin-susceptible Staphylococcus aureus ATCC 25923 infected in human THP-1 cells assessed as decrease in bacterial growth after 24 hrs at pH 7.4; format: functional, organism-based; conditions: ATCC 25923, THP-1, 24 h
[3] = system: Staphylococcus aureus; assay: (§2) Antimicrobial activity against Panton-valentine leukocidin positive community acquired methicillin-resistant Staphylococcus aureus NRS192 obtained from patient with pneumonia and septic arthritis infected in human THP-1 cells assessed as increase in bacterial count from original inoculum at low compound concentration after 24 hrs at pH 5.5; format: functional; how it was run: as §1
[4] = system: Staphylococcus aureus; assay: Antimicrobial activity against beta-lactamase negative methicillin-susceptible Staphylococcus aureus ATCC 25923 infected in human THP-1 cells assessed as increase in bacterial count from original inoculum at low compound concentration after 24 hrs at pH 7.4; format: functional
[5] = system: Staphylococcus aureus; assay: Antimicrobial activity against intracellular hospital acquired methicillin-resistant Staphylococcus aureus ATCC 33591 infected in human Calu3 cells assessed as decrease in bacterial growth after 24 hrs at pH 7.4; format: functional, organism-based; conditions: ATCC 33591, Calu-3, 24 h
How it was run: (§3)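 Primary human skin keratinocytes or Calu-3 bronchial epithelial cells, given an inoculum of 5 × 10⁷ to 1 × 10⁸ bacteria/ml and 2 h for internalization. Post-phagocytosis load 1.5 × 10⁶ to 3.0 × 10⁶ CFU per mg cell protein. Cloxacillin dose range in mg/liter for 24 h, n = 3. Hill-derived Emin, Emax and EC50; static concentration interpolated.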

[6] = system: Staphylococcus aureus; assay: Antimicrobial activity against animal acquired methicillin-resistant Staphylococcus aureus N7112046 by broth microdilution method at pH 7.4; format: functional
[7] = system: Staphylococcus aureus; assay: Bacteriostatic activity against intracellular beta-lactamase negative methicillin-susceptible Staphylococcus aureus ATCC 25923 infected in human Calu3 cells assessed as decrease in bacterial growth after 24 hrs at pH 7.4; format: functional, Calu-3
How it was run: (§4)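 Primary human skin keratinocytes or Calu-3 bronchial epithelial cells infected with MSSA ATCC 25923 at 5 × 10⁷ to 1 × 10⁸ bacteria/ml, 2 h internalization. Postphagocytosis inoculum 1.5 × 10⁶ to 3.0 × 10⁶ CFU/mg protein. Cloxacillin concentration range for 24 h; CFU/mg protein change vs. inoculum (n = 3). Hill fit gives Emin/Emax; static concentration by graphical interpolation.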

[8] = system: Staphylococcus aureus; assay: Antimicrobial activity against hospital acquired methicillin-resistant Staphylococcus aureus N4120210 obtained from urinary tract infection patient by broth microdilution method at pH 5.5; format: functional; conditions: N4120210, Urine
[9] = system: Staphylococcus aureus; assay: Antimicrobial activity against intracellular hospital acquired methicillin-resistant Staphylococcus aureus ATCC 33591 infected in human Calu3 cells assessed as decrease in bacterial count from original inoculum at high compound concentration after 24 hrs at pH 7.4; format: functional, Calu-3; how it was run: as §3
[10] = system: Staphylococcus aureus; assay: Antimicrobial activity against intracellular beta-lactamase negative methicillin-susceptible Staphylococcus aureus ATCC 25923 infected in human Calu3 cells assessed as decrease in bacterial growth after 24 hrs at pH 7.4; format: functional, organism-based; conditions: ATCC 25923, Calu-3, 24 h
How it was run: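 Calu-3 bronchial epithelial cells, grown in uncoated flasks, were infected with 5 × 10⁷ to 1 × 10⁸ bacteria/ml for 2 h, giving 1.5 × 10⁶ to 3.0 × 10⁶ CFU/mg protein after phagocytosis. Cells were then exposed 24 h to a range of cloxacillin concentrations (mg/liter). CFU change per mg protein was measured (n = 3). A Hill fit with slope 1 gave Emax and EC50, and the static concentration was interpolated.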

[11] = system: Staphylococcus aureus; assay: Antimicrobial activity against beta-lactamase negative methicillin-susceptible Staphylococcus aureus ATCC 25923 infected in human THP-1 cells assessed as decrease in bacterial count from original inoculum at high compound concentration after 24 hrs at pH 7.4; format: functional
[12] = system: Staphylococcus aureus; assay: Antimicrobial activity against intracellular hospital acquired methicillin-resistant Staphylococcus aureus ATCC 33591 infected in human keratinocytes assessed as decrease in bacterial growth after 24 hrs at pH 7.4; format: functional, organism-based; conditions: ATCC 33591, 24 h; how it was run: as §3
[13] = system: Staphylococcus aureus; assay: Antimicrobial activity against animal acquired methicillin-resistant Staphylococcus aureus N7112046 infected in human THP-1 cells assessed as decrease in bacterial growth after 24 hrs at pH 5.5; format: functional, organism-based; conditions: N7112046, THP-1, 24 h; how it was run: as §1
[14] = system: Staphylococcus aureus; assay: Antimicrobial activity against constitutive beta-lactamase negative methicillin-resistant Staphylococcus aureus COL NRS100 infected in human THP-1 cells assessed as decrease in bacterial growth after 24 hrs at pH 5.5; format: functional, organism-based; conditions: COL NRS100, THP-1, 24 h; how it was run: as §1
[15] = system: Staphylococcus aureus; assay: Antimicrobial activity against intracellular beta-lactamase negative methicillin-susceptible Staphylococcus aureus ATCC 25923 infected in activated human THP-1 cells assessed as decrease in bacterial count from original inoculum at high compound concentration after 24 hrs at pH 7.4; format: functional
[16] = system: Staphylococcus aureus; assay: Bacteriostatic activity against Panton-valentine leukocidin positive community acquired methicillin-resistant Staphylococcus aureus NRS192 infected in human THP-1 cells assessed as decrease in bacterial growth after 24 hrs at pH 5.5; format: functional
How it was run: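 Human THP-1 macrophages infected with each S. aureus strain. Cloxacillin added extracellularly at about 0.01× to 100× the broth MIC measured at pH 5.5, with gentamicin 0.5 mg/liter to stop extracellular growth. Incubated 24 h. CFU counted per mg cell protein as change from the post-phagocytosis inoculum, n = 3. Emin, Emax and EC50 from a Hill fit; static concentration by graphical interpolation.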

[17] = system: Staphylococcus aureus; assay: Bacteriostatic activity against beta-lactamase negative methicillin-susceptible Staphylococcus aureus ATCC 25923 infected in human THP-1 cells assessed as decrease in bacterial growth after 24 hrs at pH 7.4; format: functional
[18] = system: Staphylococcus aureus; assay: Antimicrobial activity against intracellular beta-lactamase negative methicillin-susceptible Staphylococcus aureus ATCC 25923 infected in human Calu3 cells assessed as increase in bacterial count from original inoculum at low compound concentration after 24 hrs at pH 7.4; format: functional, Calu-3; how it was run: as §4
[19] = system: Staphylococcus aureus; assay: Antimicrobial activity against hospital acquired methicillin-resistant and vancomycin-intermediate Staphylococcus aureus NRS126 obtained from patient with bloodstream infection by broth microdilution method at pH 5.5; format: functional
[20] = system: Staphylococcus aureus; assay: as §2, with “decrease” for “increase”, “high” for “low”; format: functional; how it was run: as §1
[21] = system: Staphylococcus aureus; assay: Antimicrobial activity against hospital acquired methicillin-resistant Staphylococcus aureus ATCC 33591 infected in human THP-1 cells assessed as decrease in bacterial growth after 24 hrs at pH 7.4; format: functional, organism-based; conditions: ATCC 33591, THP-1, 24 h
[22] = system: Staphylococcus aureus; assay: Antimicrobial activity against beta-lactamase negative methicillin-susceptible Staphylococcus aureus ATCC 25923 by broth microdilution method at pH 5.5; format: functional
[23] = system: Staphylococcus aureus; assay: Antimicrobial activity against intracellular beta-lactamase negative methicillin-susceptible Staphylococcus aureus ATCC 25923 infected in activated human THP-1 cells assessed as increase in bacterial count from original inoculum at low compound concentration after 24 hrs at pH 7.4; format: functional

How did the log10cfu [1] turn out when Cc1onc(-c2ccccc2Cl)c1C(=O)N[C@@H]1C(=O)N2[C@@H]1SC(C)(C)[C@@H]2C(=O)O [CLOXACILLIN] was run?
Its log10cfu is 0.57.

And the EC50 [2]?
Its EC50 is 0.27 µg/mL (≈ 0.619 µM).

And the log10cfu [3]?
Its log10cfu is 1.84.

And the log10cfu [4]?
The log10cfu was 1.79.

What about the EC50 [5] of the same compound?
Its EC50 is 0.39 µg/mL (≈ 0.895 µM).

And the MIC [6]?
Its MIC is 512 µg/mL (≈ 1170 µM).

What about the Activity [7] of the same compound?
Its Activity is 1.6 mg/L.

What about the MIC [8] of the same compound?
The MIC was 0.06 µg/mL (≈ 0.138 µM).

And the log10cfu [9]?
Its log10cfu is 0.93.

And the EC50 [10]?
The EC50 was 0.52 µg/mL (≈ 1.19 µM).

And the log10cfu [11]?
The log10cfu was 0.77.

What about the EC50 [12] of the same compound?
Its EC50 is 0.39 µg/mL (≈ 0.895 µM).

What about the EC50 [13] of the same compound?
The EC50 was 6.99 ×MIC.

And the EC50 [14]?
The EC50 was 2.74 ×MIC.

What about the log10cfu [15] of the same compound?
Its log10cfu is 0.9.

What about the Activity [16] of the same compound?
Its Activity is 16.6 ×MIC.

What about the Activity [17] of the same compound?
Its Activity is 0.6 mg/L.

And the log10cfu [18]?
Its log10cfu is 3.19.

What about the MIC [19] of the same compound?
The MIC was 0.06 µg/mL (≈ 0.138 µM).

What about the log10cfu [20] of the same compound?
Its log10cfu is 0.68.

And the EC50 [21]?
Its EC50 is 0.26 µg/mL (≈ 0.596 µM).

What about the MIC [22] of the same compound?
The MIC was 0.06 µg/mL (≈ 0.138 µM).

And the log10cfu [23]?
The log10cfu was 3.05.
